Measured values published in ChEMBL document CHEMBL1122917, “Vinblastin-23-oyl amino acid derivatives: chemistry, physicochemical data, toxicity, and antitumor activities against P388 and L1210 leukemias” (J Med Chem, 1985).

Legend:
Type in all cases: functional
Mus musculus [1] = test: Number of survivors of DBA2 mice on 30th day after inoculation with L1210 leukemia cell line intravenously at a dose of 40 mg/kg/day; 0/10; details: route intravenous
Mus musculus [2] = test: Number of survivors on 60th day at dose 20 mg/kg/day in 10 mice implanted with P388 leukemia cell line; 0/10
Mus musculus [3] = test: Number of survivors on 30th day at dose 45 mg/kg/day in 10 mice implanted with P388 leukemia cell line; 2/10
Mus musculus [4] = test: Percent increase in life span at dose 30 mg/kg/day in 10 mice implanted with P388 leukemia cell line
Procedure, shortened: (§1)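 Female DBA2 mice inoculated iv on day 0 with 10^4 P388 cells; single iv treatment on day 1 with drug as sulfate salt in physiological saline. Survival followed; %ILS from all deaths and survivors as (T/C × 100) − 100, maximal MST 30 days; survivors counted on days 30 and 60. Most experiments confirmed three times.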

Mus musculus [5] = test: Percent increase in life span at dose 40 mg/kg/day in 10 mice implanted with P388 leukemia cell line; procedure, shortened: as §1
Mus musculus [6] = test: Number of survivors on 60th day at dose 40 mg/kg/day in 10 mice implanted with P388 leukemia cell line; 0/10
Mus musculus [7] = test: Number of survivors of DBA2 mice on 30th day after inoculation with L1210 leukemia cell line intravenously at a dose of 45 mg/kg/day; 0/10; details: route intravenous
Mus musculus [8] = test: Percent increase in life span at dose 20 mg/kg/day in 10 mice implanted with P388 leukemia cell line; procedure, shortened: as §1
Mus musculus [9] = test: Number of survivors on 30th day at dose 30 mg/kg/day in 10 mice implanted with P388 leukemia cell line; 1/10
Mus musculus [10] = test: Percent increase in life span at dose 45 mg/kg/day in 10 mice implanted with P388 leukemia cell line
Mus musculus [11] = test: Number of survivors on 30th day at dose 40 mg/kg/day in 10 mice implanted with P388 leukemia cell line; 0/10
Mus musculus [12] = test: Number of survivors on 60th day at dose 30 mg/kg/day in 10 mice implanted with P388 leukemia cell line; 0/10
Mus musculus [13] = test: Percent increase in life span at dose 50 mg/kg/day in 10 mice implanted with P388 leukemia cell line; procedure, shortened: as §1
Mus musculus [14] = test: Number of survivors of DBA2 mice on 60th day after inoculation with L1210 leukemia cell line intravenously at a dose of 45 mg/kg/day; 0/10; details: route intravenous
Mus musculus [15] = test: Percent increase in life span of DBA2 mice after inoculation with L1210 leukemia intravenously at a dose of 40 mg/kg per day; details: route intravenous
Mus musculus [16] = test: Number of survivors on 30th day at dose 20 mg/kg/day in 10 mice implanted with P388 leukemia cell line; 0/10
Mus musculus [17] = test: Number of survivors of DBA2 mice on 60th day after inoculation with L1210 leukemia cell line intravenously at a dose of 40 mg/kg/day; 0/10; details: route intravenous
Mus musculus [18] = test: Percent increase in life span of DBA2 mice after inoculation with L1210 leukemia intravenously at a dose of 45 mg/kg per day; details: route intravenous
Procedure, shortened: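 Female DBA2 mice inoculated iv on day 0 with 10^4 L1210 cells; drugs given iv as sulfate salts in physiological saline, mostly once on day 1. %ILS from all deaths and survivors as (T/C × 100) − 100; survivors scored on days 30 and 60.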

Mus musculus [19] = test: Number of survivors on 60th day at dose 45 mg/kg/day in 10 mice implanted with P388 leukemia cell line; 0/10
Mus musculus [20] = test: Number of survivors on 60th day at dose 50 mg/kg/day in 9 mice implanted with P388 leukemia cell line; 0/9
Mus musculus [21] = test: Number of survivors on 30th day at dose 50 mg/kg/day in 9 mice implanted with P388 leukemia cell line; 0/9
Mus musculus [22] = test: Number of survivors on 60th day at dose 50 mg/kg/day in 10 mice implanted with P388 leukemia cell line; 0/10
Mus musculus [23] = test: Number of survivors on 30th day at dose 10 mg/kg/day in 10 mice implanted with P388 leukemia cell line; 0/10
Mus musculus [24] = test: Number of survivors on 30th day at dose 50 mg/kg/day in 10 mice implanted with P388 leukemia cell line; 0/10
Mus musculus [25] = test: Number of survivors on 60th day at dose 10 mg/kg/day in 10 mice implanted with P388 leukemia cell line; 0/10

Structure (SMILES): CCOC(=O)[C@@H](Cc1c[nH]c2ccccc12)NC(=O)[C@@]1(O)[C@H](O)[C@]2(CC)C=CCN3CC[C@@]4(c5cc([C@@]6(C(=O)OC)C[C@H]7C[N@](CCc8c6[nH]c6ccccc86)C[C@](O)(CC)C7)c(OC)cc5N(C)[C@@]14C)[C@@H]32
- Survivors (Mus musculus [1]): 0
- Survivors (Mus musculus [2]): 0
- Survivors (Mus musculus [3]): 2
- ILS at 30 mg/kg/day (Mus musculus [4]): 41.4%
- ILS at 40 mg/kg/day (Mus musculus [5]): 53.8%
- Survivors (Mus musculus [6]): 0
- Survivors (Mus musculus [7]): 0
- ILS at 20 mg/kg/day (Mus musculus [8]): 18.7%
- Survivors (Mus musculus [9]): 1
- ILS at 45 mg/kg/day (Mus musculus [10]): 85%
- Survivors (Mus musculus [11]): 0
- Survivors (Mus musculus [12]): 0
- ILS at 50 mg/kg/day (Mus musculus [13]): 59%
- Survivors (Mus musculus [14]): 0
- ILS at 40 mg/kg/day (Mus musculus [15]): 21.8%
- Survivors (Mus musculus [16]): 0
- Survivors (Mus musculus [17]): 0
- ILS at 45 mg/kg/day (Mus musculus [18]): 34.6%
- Survivors (Mus musculus [19]): 0
- Survivors (Mus musculus [20]): 0
- Survivors (Mus musculus [21]): 0

Structure (SMILES): CCOC(=O)[C@H](CCC(=O)O)NC(=O)[C@@]1(O)[C@H](O)[C@]2(CC)C=CCN3CC[C@@]4(c5cc([C@@]6(C(=O)OC)C[C@H]7C[N@](CCc8c6[nH]c6ccccc86)C[C@](O)(CC)C7)c(OC)cc5N(C)[C@@]14C)[C@@H]32
- Survivors (Mus musculus [2]): 0
- Survivors (Mus musculus [22]): 0
- ILS at 40 mg/kg/day (Mus musculus [5]): 34.5%
- Survivors (Mus musculus [6]): 0
- ILS at 20 mg/kg/day (Mus musculus [8]): 10%
- Survivors (Mus musculus [23]): 0
- Survivors (Mus musculus [11]): 0
- Survivors (Mus musculus [24]): 0
- ILS at 50 mg/kg/day (Mus musculus [13]): 2.8%
- Survivors (Mus musculus [16]): 0
- Survivors (Mus musculus [25]): 0
